One block for each molecule: values may come before it.
Legend:
[1] = target: T1, Guanylate cyclase soluble subunit alpha-1 (Rattus norvegicus) (UniProt P19686); assay: Activation of recombinant rat sGC alpha1 subunit expressed in CHO cells assessed as induction of [32P-cGMP] formation using alpha-[32P-GTP] as substrate measured after 6 mins by luminescence assay; format: cell-based; settings: filed as activator
T1 sequence (whole entry): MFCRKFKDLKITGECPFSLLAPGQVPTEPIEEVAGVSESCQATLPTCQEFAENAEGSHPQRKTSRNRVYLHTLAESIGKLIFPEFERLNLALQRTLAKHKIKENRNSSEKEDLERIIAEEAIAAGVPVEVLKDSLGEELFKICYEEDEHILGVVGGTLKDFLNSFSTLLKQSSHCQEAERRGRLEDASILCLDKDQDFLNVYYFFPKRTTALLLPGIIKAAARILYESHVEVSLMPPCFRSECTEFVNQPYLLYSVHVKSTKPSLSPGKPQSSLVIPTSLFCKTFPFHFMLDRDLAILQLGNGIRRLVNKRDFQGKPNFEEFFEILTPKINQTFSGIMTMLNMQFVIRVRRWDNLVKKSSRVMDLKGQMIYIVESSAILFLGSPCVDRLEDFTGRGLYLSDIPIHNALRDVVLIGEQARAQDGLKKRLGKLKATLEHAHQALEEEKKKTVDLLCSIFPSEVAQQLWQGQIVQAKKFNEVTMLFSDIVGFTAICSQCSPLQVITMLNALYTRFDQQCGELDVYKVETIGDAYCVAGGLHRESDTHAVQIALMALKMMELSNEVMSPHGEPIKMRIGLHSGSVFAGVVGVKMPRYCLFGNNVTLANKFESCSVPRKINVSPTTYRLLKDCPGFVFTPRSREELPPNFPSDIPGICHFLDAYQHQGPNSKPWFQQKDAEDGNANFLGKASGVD

[2] = target: T1, Guanylate cyclase soluble subunit alpha-1 (Rattus norvegicus); assay: Activation of recombinant rat sGC alpha1 subunit expressed in CHO cells assessed as induction of [32P-cGMP] formation by measuring efficacy using alpha-[32P-GTP] as substrate measured after 6 mins by luminescence assay relative to control; format: cell-based
Cytochrome P450 1A2 = target: T2, Cytochrome P450 1A2 (Homo sapiens, UniProt P05177); assay: Induction of CYP1A2 in human hepatocytes at > 10000 ng/ml using phenacetin as substrate incubated for 60 mins by LC-MS/MS analysis; format: ADME, cell-based, Hepatocyte; settings: 1 h
T2 sequence (P05177 whole entry): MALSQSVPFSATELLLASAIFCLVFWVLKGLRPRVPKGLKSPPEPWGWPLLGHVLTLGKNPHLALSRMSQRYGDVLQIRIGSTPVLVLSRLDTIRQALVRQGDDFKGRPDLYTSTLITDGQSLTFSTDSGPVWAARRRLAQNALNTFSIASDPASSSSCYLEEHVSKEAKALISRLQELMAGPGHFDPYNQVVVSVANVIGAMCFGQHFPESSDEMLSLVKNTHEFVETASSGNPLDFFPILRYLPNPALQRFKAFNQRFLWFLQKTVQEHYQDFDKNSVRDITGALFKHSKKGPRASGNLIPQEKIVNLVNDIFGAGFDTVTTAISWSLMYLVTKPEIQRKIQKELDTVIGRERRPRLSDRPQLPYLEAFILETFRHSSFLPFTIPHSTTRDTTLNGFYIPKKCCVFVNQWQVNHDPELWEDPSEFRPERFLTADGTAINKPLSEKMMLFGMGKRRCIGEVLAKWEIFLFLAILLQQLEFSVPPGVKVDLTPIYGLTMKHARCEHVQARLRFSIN

[3] = Activation of recombinant rat sGC expressed in CHO cells by luminescence assay; format: cell-based
Procedure, shortened: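 Stable CHO reporter cell line overexpressing rat sGC; cGMP formation read as luminescence. EC50 from concentration–response. MEC taken as lowest concentration giving at least threefold increase in basal luminescence.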

Cytochrome P450 3A4 = Cytochrome P450 3A4 (Homo sapiens, UniProt P08684); assay: Induction of CYP3A4 in human hepatocytes at > 10000 ng/ml using phenacetin as substrate incubated for 60 mins by LC-MS/MS analysis; format: ADME, cell-based, Hepatocyte; settings: 1 h
[4] = Induction of CYP3A4 in human hepatocytes using phenacetin as substrate incubated for 60 mins by LC-MS/MS analysis; settings: 1 h
[5] = Plasma clearance in iv dosed Beagle dog measured up to 24 hrs by LC-MS analysis; format: ADME, organism-based, Canis lupus familiaris
[6] = Plasma clearance in iv dosed cynomolgus monkey measured up to 24 hrs by LC-MS analysis; format: ADME, organism-based, Macaca fascicularis
[7] = Clearance in Wistar rat at 0.3 mg/kg, iv measured up to 24 hrs by LC-MS analysis; format: ADME, organism-based; settings: in vivo
Procedure, shortened: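 Rats dosed iv at 0.3 mg/kg; blood clearance determined.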

Sequence of Cytochrome P450 3A4 (P08684 whole entry): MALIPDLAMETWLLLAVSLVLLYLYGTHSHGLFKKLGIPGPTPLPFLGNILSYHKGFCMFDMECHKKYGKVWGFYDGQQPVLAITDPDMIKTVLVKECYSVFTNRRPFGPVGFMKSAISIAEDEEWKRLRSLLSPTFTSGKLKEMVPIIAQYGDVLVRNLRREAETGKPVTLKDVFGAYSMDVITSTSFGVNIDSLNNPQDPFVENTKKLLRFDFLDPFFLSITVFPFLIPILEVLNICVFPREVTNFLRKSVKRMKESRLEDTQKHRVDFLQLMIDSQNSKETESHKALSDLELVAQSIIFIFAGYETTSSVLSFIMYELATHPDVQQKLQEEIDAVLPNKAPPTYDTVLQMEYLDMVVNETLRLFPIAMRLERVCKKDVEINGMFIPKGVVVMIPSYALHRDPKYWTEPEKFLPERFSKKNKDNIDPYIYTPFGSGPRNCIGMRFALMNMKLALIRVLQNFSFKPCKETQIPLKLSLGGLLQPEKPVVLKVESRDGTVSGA

MEC [1]: 100 nM
SMILES: O=C(N[C@@H](CO)c1ccccc1)C(c1ccc(Cn2nc(-c3ccccc3)c3ccccc3c2=O)cc1)C1CCCC1 (some centres not stated)

Efficacy ([2]; filed as activator): 110% | Activity (Cytochrome P450 1A2): Not Active | MEC [1]: 3 nM | EC50 ([3]; CHO): 27 nM | Activity (Cytochrome P450 3A4): Not Active
SMILES: Cc1c(CCC(=O)O)cccc1NC(=O)[C@H](c1ccc(CN2N=C(c3ccccc3)OCC2=O)cc1)C1CCCC1

Efficacy [2]: 37% | MEC [1]: 1 nM | Activity [4]: 256 nM | EC50 ([3]; CHO): 5 nM
SMILES: C[C@H]([C@H](C(=O)Nc1cc(C2(CC(=O)O)CCC2)ccc1Cl)c1ccc(Cl)cc1)C(F)(F)F

MEC [1]: 30 nM
SMILES: CC[C@@H](C)[C@H](C(=O)Nc1cccc(CCC(=O)O)c1C)N1CCC(CN2N=C(c3ccccc3)OCC2=O)CC1

MEC [1]: 30 nM
SMILES: CC(C)(Cc1cccc(NC(=O)[C@H](c2ccc(CN3N=C(c4ccccc4)OCC3=O)cc2)C2CCCC2)c1)C(=O)O

MEC [1]: 1 nM
SMILES: CC[C@@H](C)[C@H](C(=O)Nc1cccc(CCC(=O)O)c1C)c1ccc(CN2N=C(c3ccccc3)OCC2=O)cc1

Efficacy ([2]; filed as activator): 52% | MEC [1]: 3 nM | Activity [4]: 2245 nM | EC50 ([3]; CHO): 70 nM
SMILES: C[C@H]([C@H](C(=O)Nc1cc(C2(CC(=O)O)COC2)ccc1Cl)c1ccc(Cl)cc1)C(F)(F)F

MEC [1]: 30 nM
SMILES: O=C(O)[C@H]1Cc2cccc(NC(=O)[C@H](c3ccc(CN4N=C(c5ccccc5)OCC4=O)cc3)C3CCCC3)c2C1

MEC [1]: 300 nM
SMILES: Cc1c(C=C[C@H](c2ccc(CN3N=C(c4ccccc4)OCC3=O)cc2)C2CCCC2)cccc1CCC(=O)O (mixture of isomers)

Efficacy [2]: 18% | MEC [1]: 1000 nM
SMILES: Cc1c(CCC(=O)O)cccc1NC(=O)[C@H](c1ccc(Cl)cc1)[C@@H](C)C(F)(F)F

Activity [4]: < 29 nM | EC50 ([3]; cho): 10 nM
SMILES: CC(C)C(CC(=O)O)c1ccc(Cl)c(NC(=O)[C@H](c2ccc(Cl)cc2)[C@@H](C)C(F)(F)F)c1 (stereo in doubt; 44b)

clearance [5]: 13.7 mL/min/kg | clearance [6]: 30 mL/min/kg | clearance [7]: 55 mL/min/kg | MEC [1]: 1 nM
SMILES: O=C(Nc1cccc(CC2(C(=O)O)CC2)c1)[C@H](c1ccc(CN2N=C(c3ccccc3)OCC2=O)cc1)C1CCCC1

Efficacy ([2]; filed as activator): 44% | MEC [1]: 3 nM
SMILES: Cc1ccc(CC2(C(=O)O)CC2)cc1NC(=O)[C@H](c1ccc(Cl)cc1)[C@@H](C)C(F)(F)F

Efficacy [2]: 4% | MEC [1]: 20 nM
SMILES: C[C@H]([C@H](C(=O)Nc1cccc(CC2(C(=O)O)CC2)c1)c1ccc(Cl)cc1)C(F)(F)F

Efficacy [2]: 19% | MEC [1]: 100 nM
SMILES: C[C@H]([C@H](C(=O)Nc1cccc(CC2(C(=O)O)CC2)c1Cl)c1ccc(Cl)cc1)C(F)(F)F

MEC [1]: 10000 nM
SMILES: CN(C(=O)C(c1ccc(CN2N=C(c3ccccc3)OCC2=O)cc1)C1CCCC1)c1cccc(CCC(=O)O)c1 (configuration not stated)

MEC [1]: 300 nM
SMILES: O=C(O)CCc1cccc(NC(=O)[C@@H](c2ccc(CN3N=C(c4ccccc4)OCC3=O)cc2)C2CCCC2)c1

MEC [1]: 3 nM
SMILES: Cc1c(CCC(=O)O)cccc1NC(=O)[C@H](c1ccc(Cn2nc(C(F)(F)F)ccc2=O)cc1)C1CCCC1

Efficacy [2]: 19% | clearance [7]: 12.8 mL/min/kg | MEC [1]: 200 nM | EC50 ([3]; CHO): 44 nM
SMILES: Cc1c(CCC(=O)O)cccc1NC(=O)[C@H](c1ccc(Cl)cc1)C1CCCC1

MEC [1]: 100 nM
SMILES: O=C(O)CCCCCNC(=O)[C@H](c1ccc(CN2N=C(c3ccccc3)OCC2=O)cc1)C1CCCC1

MEC [1]: 1000 nM
SMILES: Cc1c(CCC(=O)O)cccc1NC(=O)C(c1ccc(Cn2ncccc2=O)cc1)C1CCCC1 (racemic)

Reference: ChEMBL document CHEMBL4808182, “Discovery of the Soluble Guanylate Cyclase Activator Runcaciguat (BAY 1101042)” (J Med Chem, 2021)
